Data published in ChEMBL document CHEMBL1138786, “Synthesis of benzodithiol-2-yl-substituted nucleoside derivatives as lead compounds having anti-bovine viral diarrhea virus activity” (J Med Chem, 2004).
“And” between values parts separate entries of the source, which are not always exact repeats. Equal entries are not always repeated.

Legend:
[1] = Anti BVDV activity in MDBK (Madin-darby bovine kidney) cells (Ribavirin EC50 1.2 and CC50 >100); format: functional, Bos taurus
Outline: (§1)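 MDBK cells in DMEM with 10% heat-inactivated horse serum, penicillin and streptomycin, seeded at 5 × 10^5 cells/ml and incubated overnight at 37 °C. Infected with about 100 focus forming units of BVDV (nose strain) in the presence of graded compound concentrations for 24 h. Monolayers washed with PBS, overlaid with medium containing bactoagar, incubated a further 24 h. Viral foci counted microscopically.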

[2] = Cytotoxicity in MDBK (Madin-darby bovine kidney) cells (Ribavirin EC50 1.2 and CC50 >100); format: cell-based, Bos taurus; details: cattle
Outline: (§2)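 Cell viability assay: MDBK cells at 2 × 10^4 per well, cultured with graded compound concentrations at 37 °C for 3 days. Viable cells measured colorimetrically with a water-soluble tetrazolium dye.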

[3] = Ratio of cytotoxicity to anti BVDV activity of the compound; parameters: species or system Bos taurus; details: cattle; for selectivity ratio: read-out: CC50/EC50
[4] = organism: Bos taurus; assay: Anti BVDV activity relative to ribavirin (EC50 1.2 and CC50 >100); format: functional
[5] = Cytotoxicity in MDBK (Madin-darby bovine kidney) cells; format: cell-based, Bos taurus; details: cattle; outline: as §2
[6] = Anti BVDV activity in MDBK (Madin-darby bovine kidney) cells; format: functional, Bos taurus; outline: as §1
[7] = organism: Bos taurus; assay: Anti BVDV activity relative to ribavirin; format: functional
[8] = organism: Bos taurus; assay: Anti BVDV activity relative to ribavirin (Ribavirin EC50 0.61 and CC50 90.2); format: functional
[9] = Anti BVDV activity in MDBK (Madin-darby bovine kidney) cells (Ribavirin EC50 0.61 and CC50 90.2); format: functional, Bos taurus; outline: as §1
[10] = Cytotoxicity in MDBK (Madin-darby bovine kidney) cells (Ribavirin EC50 0.61 and CC50 90.2); format: cell-based, Bos taurus; details: cattle; outline: as §2
[11] = Anti-bovine viral diarrhoea virus activity relative to ribavirin; format: functional, Bos taurus

| Structure (SMILES) | selectivity ratio [3] | CC50 [5] | EC50 [6] | EC50rel [7] | other results |
| --- | --- | --- | --- | --- | --- |
| OC[C@H]1O[C@@H](n2cnc3c(O)ncnc32)[C@@H](OC2Sc3ccccc3S2)C1O (stereo partly drawn) | 3.21 | – | – | – | EC50 [1]: 18.4 µM; CC50 [2]: 59.2 µM; EC50rel [4]: 15.3 |
| Nc1ccn([C@H]2C[C@H](OC3Sc4ccccc4S3)[C@@H](CO)O2)c(=O)n1 | 1 | 69.7 µM | 69.1 µM | 46.1 | – |
| CSc1ccccc1SCO[C@H]1C[C@H](n2cc(C)c(=O)[nH]c2=O)O[C@@H]1CO | > 1.1 | > 100 µM | 89.6 µM | 59.7 | – |
| Nc1ncnc2c1ncn2[C@@H]1O[C@H](CO)C(O)[C@@H]1OC1Sc2ccccc2S1 (stereo partly drawn) | 1.89 | 74.3 µM | 39.2 µM | 58.5 | – |
| CSc1ccccc1SCO[C@H]1C[C@H](n2cnc3c(N)ncnc32)O[C@@H]1CO | – | > 100 µM | > 100 µM | – | – |
| Nc1nc(O)c2ncn([C@H]3C[C@H](OC4Sc5ccccc5S4)[C@@H](CO)O3)c2n1 | > 1.3 | > 100 µM | 79.4 µM | 52.9 | – |
| O=c1ccn([C@@H]2O[C@H](CO)C(OC3Sc4ccccc4S3)[C@@H]2O)c(=O)[nH]1 (stereo partly drawn) | 1.46 | 73.9 µM | 50.6 µM | 75.5 | – |
| Nc1ncnc2c1ncn2[C@H]1C[C@H](OC2Sc3ccccc3S2)[C@@H](CO)O1 | 1.1 | 68.4 µM | 63.8 µM | 42.5 | – |
| Nc1nc(O)c2ncn([C@@H]3O[C@H](CO)C(O)[C@@H]3OC3Sc4ccccc4S3)c2n1 (stereo partly drawn) | 5.09 | 73.2 µM | 14.4 µM | 21.5 | – |
| Nc1ccn([C@@H]2O[C@H](CO)C(O)[C@@H]2OC2Sc3ccccc3S2)c(=O)n1 (stereo partly drawn) | 2.47 | 70.4 µM | 28.5 µM | 42.5 | – |
| O=c1ccn([C@@H]2O[C@H](CO)C(OC3Sc4ccccc4S3)[C@@H]2OC2Sc3ccccc3S2)c(=O)[nH]1 (stereo partly drawn) | – | 48 µM | < 48 µM | < 71.7 | – |
| CSc1ccccc1SCO[C@H]1C[C@H](n2ccc(N)nc2=O)O[C@@H]1CO | – | > 100 µM | > 100 µM | – | – |
| O=c1ccn([C@@H]2O[C@H](CO)C(O)[C@@H]2OC2Sc3ccccc3S2)c(=O)[nH]1 (stereo partly drawn) | 1.19 | 67.3 µM | 56.7 µM | 84.6 | – |
| COC(=O)Nc1ccn([C@@H]2O[C@H](CO)C(O)[C@@H]2OC2Sc3ccccc3S2)c(=O)n1 (stereo partly drawn) | 1.19 | – | – | – | EC50rel [8]: 82.5; EC50 [9]: 50.3 µM; CC50 [10]: 60.1 µM |
| CSc1ccccc1SCO[C@H]1C[C@H](n2cnc3c(O)nc(N)nc32)O[C@@H]1CO | – | > 100 µM | > 100 µM | – | – |
| NC(=O)c1ncn([C@@H]2O[C@H](CO)[C@@H](O)[C@H]2O)n1 [RIBAVIRIN] | – | > 100 µM | 1.5 µM and 0.67 µM | 1 | EC50rel [11]: 1; CC50/EC50 [3]: < 150 and > 67 |
| Cc1cn([C@H]2C[C@H](OC3Sc4ccccc4S3)[C@@H](CO)O2)c(=O)[nH]c1=O | 1.5 | 72.4 µM | 46.8 µM | – | EC50rel [11]: 31.2 |
| Cc1cn([C@H]2C[C@H](OC3Sc4ccccc4S3)[C@@H](C)O2)c(=O)[nH]c1=O | 0.93 | 81.3 µM | 86.7 µM | 57.8 | – |
| COC1Sc2ccccc2S1 | – | > 100 µM | > 100 µM | – | – |
